Source: PubChem BioAssay
MsrA inhibitor: bovine MsrA enzyme inhibitors, primary screen, biochemical, absorbance, HTS; hit rate 0.75% among 360,000; AID 651718, 2012; purified bovine MsrA, absorbance read-out; Methionine sulfoxide reductase A (Bos taurus); inhibition, % at 15.5 µM
MT1-MMP act inh: blockers of MT1-MMP proenzyme processing, primary screen, HT1080 RFP-PRO-GFP cells, GFP/RFP fluorescence; GFP/RFP ratio fluorescence, overnight; percent of plate control window, DMSO zero; hit rate 0.061% among 360,000; AID 651647, 2012; GFP/RFP ratio change, % at 20 µM; Matrix metalloproteinase-14 (Homo sapiens), P50281;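 active means GFP/RFP ratio change of at least 30% with cell ATP level not reduced by more than half and red fluorescence within 50% of control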
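Material: RFP-PRO-GFP reporter HT1080 cells. Dosing: single-point 20 µM compound, 1% DMSO. Controls: DMSO and RFP-L50D-GFP cell wells. Timing: cells overnight before dosing, compound overnight, 37 °C, 5% CO2. Measure: GFP/RFP fluorescence ratio.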
SKN-1 inh: suppressors of acrylamide-induced Pgst-4::GFP reporter in worms, primary screen, SKN-1 inhibitor project, whole organism, uHTS, GFP/RFP fluorescence ratio, strain VP596; C. elegans VP596 Pgst-4::GFP/RFP ratio, 24 h; inhibition, % at 21.8 µM; hit rate 0.49% among 360,000;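 active means interference check ratio from 0.5 to 1.5 plus GFP to RFP signal ratio inhibition reaching or exceeding a fixed threshold, cut at about 30% in these data, passing the limit was not always enough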
MsrA act: bovine MsrA enzyme activators, primary screen, biochemical, absorbance, HTS; activation, % at 10.6 µM; Methionine sulfoxide reductase A (Bos taurus); hit rate 0.3% among 360,000; purified bovine MsrA, absorbance read-out; in the data active means activation above about 7.5%
pCIP destab: p/CIP-EGFP fusion destabilizers, primary screen, fluorescence, F442A cells. hit rate 0.01% among 290,000. 16 h. decrease of EGFP signal, % at 10 µM. Q05BA5;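 active means EGFP signal decrease of at least 30% at 10 µM or well 3 SD below plate mean, unless failing retest; inactive means the rest, including hits failing retest or dose response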
Target sequence (Q05BA5 1-1403): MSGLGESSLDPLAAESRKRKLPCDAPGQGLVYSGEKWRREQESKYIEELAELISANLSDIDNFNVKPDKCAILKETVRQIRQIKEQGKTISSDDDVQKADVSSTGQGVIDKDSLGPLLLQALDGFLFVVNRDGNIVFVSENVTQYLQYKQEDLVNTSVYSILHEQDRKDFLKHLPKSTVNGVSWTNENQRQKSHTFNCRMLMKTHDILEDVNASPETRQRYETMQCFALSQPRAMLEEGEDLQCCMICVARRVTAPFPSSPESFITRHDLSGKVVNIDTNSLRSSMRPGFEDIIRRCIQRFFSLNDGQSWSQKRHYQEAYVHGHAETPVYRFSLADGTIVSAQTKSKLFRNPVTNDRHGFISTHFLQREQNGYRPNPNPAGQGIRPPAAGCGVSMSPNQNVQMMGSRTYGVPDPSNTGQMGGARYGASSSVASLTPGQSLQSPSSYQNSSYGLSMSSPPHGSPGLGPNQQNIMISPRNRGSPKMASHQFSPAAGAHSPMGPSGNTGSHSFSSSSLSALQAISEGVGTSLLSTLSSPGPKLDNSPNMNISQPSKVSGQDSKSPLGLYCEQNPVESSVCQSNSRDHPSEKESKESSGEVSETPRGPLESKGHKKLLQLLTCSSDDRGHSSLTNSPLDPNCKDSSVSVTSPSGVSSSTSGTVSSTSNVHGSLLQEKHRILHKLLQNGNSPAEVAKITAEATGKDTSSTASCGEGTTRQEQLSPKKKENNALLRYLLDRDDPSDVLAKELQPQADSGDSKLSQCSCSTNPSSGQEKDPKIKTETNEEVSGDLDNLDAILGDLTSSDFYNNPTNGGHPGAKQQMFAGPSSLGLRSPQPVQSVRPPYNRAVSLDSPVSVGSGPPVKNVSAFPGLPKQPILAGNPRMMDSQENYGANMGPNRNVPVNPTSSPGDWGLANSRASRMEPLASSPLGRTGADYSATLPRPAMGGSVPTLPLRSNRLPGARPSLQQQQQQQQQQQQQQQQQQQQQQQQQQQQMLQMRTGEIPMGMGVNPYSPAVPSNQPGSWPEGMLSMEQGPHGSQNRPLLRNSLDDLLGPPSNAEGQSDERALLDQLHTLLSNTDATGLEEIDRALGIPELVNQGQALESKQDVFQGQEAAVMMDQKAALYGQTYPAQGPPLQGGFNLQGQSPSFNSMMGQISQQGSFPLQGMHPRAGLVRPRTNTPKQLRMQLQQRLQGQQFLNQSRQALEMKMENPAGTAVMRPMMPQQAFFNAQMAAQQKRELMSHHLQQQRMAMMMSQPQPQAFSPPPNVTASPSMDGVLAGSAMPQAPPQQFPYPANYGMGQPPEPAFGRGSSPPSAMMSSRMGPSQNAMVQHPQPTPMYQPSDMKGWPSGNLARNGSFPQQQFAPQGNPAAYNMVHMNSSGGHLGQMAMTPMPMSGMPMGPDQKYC
MsrA inh confirm: bovine MsrA inhibitors, retest, confirmation, biochemical, absorbance, HTS. shares compounds with MsrA inhibitor. purified bovine MsrA, absorbance read-out. inhibition, % at 15.5 µM. hit rate 41% among 2,300. AID 651822, 2012;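 further: coupled to thioredoxin reductase with NADPH and selenocystamine and DMSO as substrate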
Large screens that a line does not name were inactive (follow-up assays come after a bar, where shown). Sampled rows, rich in hits. Any-hit rate of the full collection: about 1.6%. Unless noted, no stated cut-off is given here; in the data, active means inhibition above about 4.5%; inactive means the rest.

COc1cccc(C2NC(=S)N(Cc3ccc(Br)cc3)C(C)=C2C(C)=O)c1 (stereo not drawn)	none (no result: MT1-MMP act inh, SKN-1 inh, MsrA act, pCIP destab)
Nc1ncnc2c1ncn2[C@@H]1O[C@H](C(=O)N[C@@H](CCc2ccccc2)C(=O)N2CCN(C(=O)N3CCOCC3)CC2)[C@@H](O)[C@H]1O	none (no result: MT1-MMP act inh, SKN-1 inh, MsrA act, pCIP destab)
O=C(Nc1ccc(F)cc1)/C(=C1/CCCCCN1)[N+](=O)[O-]	MsrA inhibitor 6.4 | MsrA inh confirm inactive
Cc1cccc(N=C/C(C(=O)C(F)(F)F)=C(\O)c2ccco2)c1	none
Cn1nc(C(C)(C)C)c([N+](=O)[O-])c1C(=O)Nc1ccccc1	none
CC(=O)c1ccc(N2CCN(C(=O)c3ccc4c(c3)OCO4)CC2)cc1	MsrA inhibitor 4.8 | MsrA inh confirm inactive
CCOC(=O)CN1C(=O)S/C(=C/c2ccc3c(c2)n(C)c(=O)n3C)C1=O	none
O=C1NC(=S)N/C1=C\c1ccccc1OCc1ccc(C(=O)O)cc1	MsrA inhibitor 6.4 | MsrA inh confirm inactive
CC(=O)OC[C@H]1O[C@H](C#Cc2ccc(C(C)(C)C)cc2)C=C[C@H]1OC(=O)Nc1ccccc1	none (no result: MT1-MMP act inh, SKN-1 inh, MsrA act, pCIP destab)
O=C(NNC(=S)Nc1cccc(C(F)(F)F)c1)c1ccncc1	MsrA inhibitor 4.8 (no result: pCIP destab) | MsrA inh confirm inactive
O=C(NN=Cc1ccc(OC(F)F)cc1)c1ccc(NS(=O)(=O)c2cccs2)cc1	MsrA inhibitor 5.5 (no result: pCIP destab) | MsrA inh confirm inactive
Cc1cc(C)c[n+](-c2[nH]c(=O)sc2/C=N/N=C(\[O-])c2cccnc2)c1	MsrA inhibitor 5.6 | MsrA inh confirm inactive
CCOC(=O)/C(C#N)=C/c1cn(CCC(=O)O)nc1-c1ccccc1	none
Nc1nc(=S)c2ncn(C3CCCC3)c2[nH]1	MsrA inhibitor 5.0 | MsrA inh confirm inactive
COc1cc(/C=C/C(=O)OC(C)C(=O)Nc2c(C)n(C)n(-c3ccccc3)c2=O)ccc1O (stereo not drawn)	MsrA inhibitor 5.9 (no result: pCIP destab) | MsrA inh confirm inactive
COc1ccccc1C(=O)N/C(=C\c1cn(C)c2ccccc12)C(=O)NCCCN1CCOCC1	MsrA inhibitor 5.3 | MsrA inh confirm inactive
CCc1noc(C)c1C(=O)Nc1nc(-c2ccc(F)cc2)c(C)s1	MsrA inhibitor 9.5 | MsrA inh confirm 8.7
CCN(C(=O)COC(=O)c1cc([N+](=O)[O-])ccc1N1CCOCC1)c1ccccc1	MsrA inhibitor 9.8 (no result: pCIP destab) | MsrA inh confirm 5.5
OC(c1ccccc1)(c1ccccc1)C1CCN(CCCOc2ccc(C(F)(F)F)cc2)CC1	none (no result: MT1-MMP act inh, SKN-1 inh, MsrA act, pCIP destab)
O=C(/C=C/c1cccs1)Nc1cccc(NC(=O)/C=C/c2cccs2)n1	MsrA inhibitor 7.4 | MsrA inh confirm 6.0
O=C(O)c1cc(N/N=C/c2ccc(N3CCOCC3)cc2)ccc1Cl	MsrA inhibitor 4.8 | MsrA inh confirm 5.8
CN(C)c1ccc(/C=C(/NC(=O)c2ccccc2)C(=O)N2CCCC2)cc1	MsrA inhibitor 5.4 | MsrA inh confirm inactive
CCc1ccc[n+](-c2[nH]c(=O)sc2/C=N/N=C(\[O-])c2ccncc2)c1	none
CC1(C)CC(=O)C=C(Nc2ccc(S(N)(=O)=O)cc2)C1	MsrA inhibitor 4.9 | MsrA inh confirm inactive
O=C(N/N=C/c1ccc(N2CCOCC2)cc1)c1ccc(NS(=O)(=O)c2cccs2)cc1	MsrA inhibitor 6.8 | MsrA inh confirm 6.4
Nc1c(/C=C2/C=CC(=O)C(O)=C2)c(=O)nc2sc(CC(=O)N3CCOCC3)nn12	none (no result: pCIP destab)
O=C(N/N=C/c1cccn1-c1ccc(O)cc1)c1cccc2ccccc12	MsrA inhibitor 5.2 | MsrA inh confirm inactive
N/C(=N\C(=S)Nc1ccc2c(c1)OCO2)c1ccccc1	none (no result: pCIP destab)
NNc1nc(-c2ccccc2)c2cc(Cl)ccc2n1	none
COc1cc(/C=C2\C(=O)ON=C2c2ccccc2)cc(Br)c1O	MsrA inhibitor 5.5 | MsrA inh confirm inactive
Nc1ccn([C@@H]2O[C@H](C(=O)N[C@H](Cc3ccccc3)C(=O)NCC(F)(F)F)[C@@H](O)[C@H]2O)c(=O)n1	none (no result: MT1-MMP act inh, SKN-1 inh, MsrA act, pCIP destab)
Cc1nc(N)sc1C(=O)N/N=C/c1cccnc1	MsrA inhibitor 5.8 | MsrA inh confirm inactive
CCOC(=O)N1CCN(C(=O)C[C@H]2C[C@@]3(C(=O)OC)C(=C[C@H](COCc4ccccc4)O[C@@H]3C)N(CCC3=CCCCC3)C2=O)CC1	none (no result: MT1-MMP act inh, SKN-1 inh, MsrA act, pCIP destab)
O=C(COc1ccccc1[N+](=O)[O-])N/N=C/C=C/c1ccco1	none
O=C(N/N=C/c1ccccc1)c1cccc2ccccc12	none (no result: pCIP destab)
C[C@H](CO)N1C[C@H](C)[C@H](CN(C)C(=O)Nc2cccc3ccccc23)Oc2ncc(Br)cc2C1=O	none (no result: MT1-MMP act inh, SKN-1 inh, MsrA act, pCIP destab)
Nc1n[nH]c(N)c1N=Nc1ccccc1	MsrA inhibitor 5.0 | MsrA inh confirm inactive
CNC(=O)C1CC(=O)N/C(=N/N=C(\C)c2cccs2)S1 (stereo not drawn)	MsrA inhibitor 6.1 | MsrA inh confirm 4.7
F[B-](F)(F)c1cncnc1	none (no result: MT1-MMP act inh, SKN-1 inh, MsrA act, pCIP destab)
O=C(CC1S/C(=N/N=C/C=C/c2ccccc2)NC1=O)Nc1ccc(Cl)c(Cl)c1 (stereo not drawn)	none
Cc1ncc(CO)c(CNc2ccc(-c3nc4ccccc4[nH]3)cc2)c1O	MsrA inhibitor 6.4 | MsrA inh confirm 5.2
C=CCSc1nc2sc3c(c2c(=O)n1-c1ccccc1)CCN(C)C3	MsrA inhibitor 4.9 | MsrA inh confirm inactive
Cc1nccn1-c1ccc(NC(=O)[C@@H](Cc2ccccc2)NC(=O)[C@H]2O[C@@H](n3ccc(=O)[nH]c3=O)[C@H](O)[C@@H]2O)cc1	none (no result: MT1-MMP act inh, SKN-1 inh, MsrA act, pCIP destab)
CCN1CCN(Cc2ccc(NC(=O)c3cccc(-c4ccc5nc(NC(=O)C6CC6)sc5n4)c3)cc2C(F)(F)F)CC1	none (no result: MT1-MMP act inh, SKN-1 inh, MsrA act, pCIP destab)
Cc1cc(N/C=C/C(=O)c2cccs2)ccc1F	none
O=C(O)CC1S/C(=N/N=C/C=C/c2ccccc2[N+](=O)[O-])NC1=O (stereo not drawn)	MsrA inhibitor 6.2 | MsrA inh confirm 6.3
C=CCc1c(C)nc(C)nc1N/N=C/c1ccccc1	MsrA inhibitor 4.7 | MsrA inh confirm 4.8
Cc1cc(Oc2cccnc2)ccc1NC(=O)CCc1c[nH]c2ccccc12	none (no result: MT1-MMP act inh, SKN-1 inh, MsrA act, pCIP destab)
O=C1OC(c2ccccc2)=N/C1=C\C=C\c1ccco1	MsrA inhibitor 4.9 | MsrA inh confirm inactive
COc1ccc2cc3cc(C(=O)NCCCN4CCOCC4)oc3nc2c1	MsrA inhibitor 6.6 | MsrA inh confirm inactive
CCOc1cc(/C=C2/C(=O)ON=C2C)cc(Br)c1O	MsrA inhibitor 5.0 | MsrA inh confirm inactive
CN(C)/C=N/c1nc2ncc(-c3ccc(Cl)cc3)c(/N=C/N(C)C)n2n1	MsrA inhibitor 5.2 | MsrA inh confirm inactive
O=C(Nc1ccccc1)/C(=C1\CCCN1)[N+](=O)[O-]	none
O=C(NNC(=S)NC(=O)c1ccco1)c1ccc(NC(=O)c2ccccc2)cc1	MsrA inhibitor 5.2 | MsrA inh confirm inactive
COC(=O)c1cc2c(c3c4cc(C)ccc4n(S(=O)(=O)c4ccc(C)cc4)c13)C(=O)N(Cc1ccccc1OC)C2	none (no result: MT1-MMP act inh, SKN-1 inh, MsrA act, pCIP destab)
COc1ccc(CC(=O)NCc2ccc3c(c2)OCO3)cc1	none
CCOC(=O)C1Nc2ccc(C(F)(F)F)cc2C2c3ccccc3CC12 (stereo not drawn)	none (no result: pCIP destab)
